For assay [1], the target named is AmpC (Escherichia coli) (UniProt Q83TT7). Put plainly: Inhibition of Escherichia coli AmpC assessed as induction of protein unfolding measured by trypsin mediated degradation of compound-AmpC enzyme complex at 100 uM after 4 hrs by gel electrophoresis. The essentials: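 AmpC (0.5 μM) was preincubated 5 min with or without 100 μM aggregator in 50 mM KPi, pH 7.0, 1% DMSO final. Trypsin (0.01 or 0.025 mg/mL) was then added, and digestion ran at room temperature for 0, 15, 30 min, 1 h or 4 h. Samples were boiled in DTT-containing loading buffer and the AmpC band was followed by SDS-PAGE.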
Sequence of AmpC (Escherichia coli) (Q83TT7 as listed by the source): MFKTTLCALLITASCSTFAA

For assay [2] the target is unchanged. Put plainly: Aggregation based inhibition of Escherichia coli AmpC assessed as increase in deuteration of AmpC peptide fragment spanning 323-332 amino acid sequence after 8 hrs by hydrogen-deuterium exchange mass spectrometry relative to control. The essentials:
(§1)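 AmpC β-lactamase diluted from a 215 μM stock (50 mM KPi, pH 7.0) into deuterated 50 mM MOPS in D2O, pH 7.0. Final enzyme was 0.16 μM with 100 μM aggregator (0.5% DMSO) or 16 μM without. Aggregate samples were centrifuged 16000g for 5 min and the pellet kept. Triton X-100 was added to release enzyme. Samples were quenched with ice-cold 0.1% TFA pH 2.5, digested on immobilized pepsin 5 min on ice, then analysed by chilled fast-gradient LC-MS. Deuterium uptake is centroid mass shift versus the undeuterated control, not corrected for back exchange. Ratio is inhibited over uninhibited, from three replicates.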

Assay [3] shares this target. In words: Aggregation based inhibition of Escherichia coli AmpC assessed as increase in deuteration of AmpC peptide fragment spanning 336-350 amino acid sequence after 8 hrs by hydrogen-deuterium exchange mass spectrometry relative to control. The essentials:
as §1

Assay [4] has the same target. Put plainly: Aggregation based inhibition of Escherichia coli AmpC assessed as solvent accessibility of AmpC peptide fragment spanning 8-18 amino acid sequence by measuring ratio of side chain surface area to random coil values per amino acid reside by hydrogen-deuterium exchange mass spectrometry relative to control. Also on record: scale not given: the % may be the effect or the level left. The essentials:
(§2)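 Side-chain solvent accessibility per peptide was calculated from the structure with a 1.4 Å probe radius and default atomic radii and solvation parameters. Each value is the average over residues of the side-chain surface area relative to its random-coil value. Above 50% is exposed; below 20% is buried.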

Assay [5] shares this target. Put plainly: Aggregation based inhibition of Escherichia coli AmpC assessed as solvent accessibility of AmpC peptide fragment spanning 42-56 amino acid sequence by measuring ratio of side chain surface area to random coil values per amino acid reside by hydrogen-deuterium exchange mass spectrometry relative to control. Also on record: scale not given: the % may be the effect or the level left. The essentials: as §2

The target is the same in assay [6]. In words: Aggregation based inhibition of Escherichia coli AmpC assessed as solvent accessibility of AmpC peptide fragment spanning 105-128 amino acid sequence by measuring ratio of side chain surface area to random coil values per amino acid reside by hydrogen-deuterium exchange mass spectrometry relative to control. Further details: scale not given: the % may be the effect or the level left. The essentials:
as §2

For assay [7] the target is unchanged. In words: Aggregation based inhibition of Escherichia coli AmpC assessed as solvent accessibility of AmpC peptide fragment spanning 109-128 amino acid sequence by measuring ratio of side chain surface area to random coil values per amino acid reside by hydrogen-deuterium exchange mass spectrometry relative to control. Also on record: scale not given: the % may be the effect or the level left. The essentials:
as §2

The target is the same in assay [8]. In words: Aggregation based inhibition of Escherichia coli AmpC assessed as solvent accessibility of AmpC peptide fragment spanning 132-146 amino acid sequence by measuring ratio of side chain surface area to random coil values per amino acid reside by hydrogen-deuterium exchange mass spectrometry relative to control. Further details: scale not given: the % may be the effect or the level left. The essentials: as §2

Assay [9] shares this target. In words: Aggregation based inhibition of Escherichia coli AmpC assessed as solvent accessibility of AmpC peptide fragment spanning 243-250 amino acid sequence by measuring ratio of side chain surface area to random coil values per amino acid reside by hydrogen-deuterium exchange mass spectrometry relative to control. Further details: scale not given: the % may be the effect or the level left. The essentials:
as §2

Assay [10] has the same target. In words: Aggregation based inhibition of Escherichia coli AmpC assessed as solvent accessibility of AmpC peptide fragment spanning 271-289 amino acid sequence by measuring ratio of side chain surface area to random coil values per amino acid reside by hydrogen-deuterium exchange mass spectrometry relative to control. Also on record: scale not given: the % may be the effect or the level left. The essentials:
as §2

The target is the same in assay [11]. In words: Aggregation based inhibition of Escherichia coli AmpC assessed as solvent accessibility of AmpC peptide fragment spanning 291-322 amino acid sequence by measuring ratio of side chain surface area to random coil values per amino acid reside by hydrogen-deuterium exchange mass spectrometry relative to control. Also on record: scale not given: the % may be the effect or the level left. The essentials: as §2

For assay [12] the target is unchanged. Put plainly: Aggregation based inhibition of Escherichia coli AmpC assessed as solvent accessibility of AmpC peptide fragment spanning 323-332 amino acid sequence by measuring ratio of side chain surface area to random coil values per amino acid reside by hydrogen-deuterium exchange mass spectrometry relative to control. Also on record: scale not given: the % may be the effect or the level left. The essentials:
as §2

Assay [13] shares this target. In words: Aggregation based inhibition of Escherichia coli AmpC assessed as solvent accessibility of AmpC peptide fragment spanning 336-350 amino acid sequence by measuring ratio of side chain surface area to random coil values per amino acid reside by hydrogen-deuterium exchange mass spectrometry relative to control. Further details: scale not given: the % may be the effect or the level left. The essentials:
as §2

Assay [14] shares this target. In words: Aggregation based inhibition of Escherichia coli AmpC assessed as increase in deuteration of AmpC peptide fragment spanning 42-56 amino acid sequence after 10 mins by hydrogen-deuterium exchange mass spectrometry relative to control. The essentials: as §1
The target is the same in assay [15]. In words: Aggregation based inhibition of Escherichia coli AmpC assessed as increase in deuteration of AmpC peptide fragment spanning 8-18 amino acid sequence after 10 mins by hydrogen-deuterium exchange mass spectrometry relative to control. The essentials:
as §1

Assay [16] has the same target. Put plainly: Aggregation based inhibition of Escherichia coli AmpC assessed as increase in deuteration of AmpC peptide fragment spanning 105-128 amino acid sequence after 10 mins by hydrogen-deuterium exchange mass spectrometry relative to control. The essentials:
as §1

For assay [17] the target is unchanged. Put plainly: Aggregation based inhibition of Escherichia coli AmpC assessed as increase in deuteration of AmpC peptide fragment spanning 109-128 amino acid sequence after 10 mins by hydrogen-deuterium exchange mass spectrometry relative to control. The essentials: as §1
For assay [18] the target is unchanged. Put plainly: Aggregation based inhibition of Escherichia coli AmpC assessed as increase in deuteration of AmpC peptide fragment spanning 132-146 amino acid sequence after 10 mins by hydrogen-deuterium exchange mass spectrometry relative to control. The essentials:
as §1

Assay [19] has the same target. In words: Aggregation based inhibition of Escherichia coli AmpC assessed as increase in deuteration of AmpC peptide fragment spanning 243-250 amino acid sequence after 10 mins by hydrogen-deuterium exchange mass spectrometry relative to control. The essentials: as §1
For assay [20] the target is unchanged. In words: Aggregation based inhibition of Escherichia coli AmpC assessed as increase in deuteration of AmpC peptide fragment spanning 271-289 amino acid sequence after 10 mins by hydrogen-deuterium exchange mass spectrometry relative to control. The essentials: as §1

Activity calls are given as the source filed them. No cut-off for these calls is given here.

With `CC(=O)c1c(O)c(C)c(O)c(Cc2c(O)c3c(c(C(=O)/C=C/c4ccccc4)c2O)OC(C)(C)C=C3)c1O`, the outcome on AmpC (Escherichia coli) [1] was Active. Further, the fold change (FC) on AmpC (Escherichia coli) [2] worked out at 2.7; on AmpC (Escherichia coli) [3], 2; at AmpC (Escherichia coli) [14], 1.9; on AmpC (Escherichia coli) [15], 1.3; on AmpC (Escherichia coli) [16], 1.6; on AmpC (Escherichia coli) [17], 1.5. The fold change (FC) on AmpC (Escherichia coli) [18] stood at 2.6; at AmpC (Escherichia coli) [19], 1.2; at AmpC (Escherichia coli) [20] it was 1.4. The Activity on AmpC (Escherichia coli) [4] turned out to be 35.7%; at AmpC (Escherichia coli) [5], 44.7%; at AmpC (Escherichia coli) [6] it was 31.3%; on AmpC (Escherichia coli) [7], 36.9%; on AmpC (Escherichia coli) [8], 34.8%; on AmpC (Escherichia coli) [9], 20.7%. Also, the Activity on AmpC (Escherichia coli) [10] was 40.7%; at AmpC (Escherichia coli) [11] it was 22.3%; on AmpC (Escherichia coli) [12], 11.8%; on AmpC (Escherichia coli) [13], 21.6%.

Source of the values: ChEMBL document CHEMBL1153954, “Promiscuous aggregate-based inhibitors promote enzyme unfolding” (J Med Chem, 2009).
